ChEMBL document CHEMBL3352129, “Synthesis and biological activity of cyclolinopeptide A analogues modified with γ(3)-bis(homophenylalanine)” (Eur J Med Chem, 2014)
The source made the active and inactive calls. No cut-off for these calls is given here. Numbered stars: 1 amine (or outer) side, 2 acyl side, 3 side chain; on linkers, the order of the positions; unused ones are H or OH. Square brackets hold non-standard residues; d marks the D form. Peptide text beside a SMILES is read from it. GABA(3S-Bn) = O=C(C[C@@H](CN[*:1])Cc1ccccc1)[*:2]; GABA(3R-Bn) = O=C(C[C@H](CN[*:1])Cc1ccccc1)[*:2]

Experiments:
[1] = Retention time of the compound; format: physicochemical
[2] = system: PBMC; test: Antiproliferative activity against human PBMC assessed as inhibition of PHA-induced proliferation at 1 to 100 ug/ml; format: functional, cell-based
Outline: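 Human PBMC from a single donor were isolated on a ficoll gradient and plated at 2×10^5 cells/well in RPMI-1640 with 10% FCS. Stimulation was PHA 5 μg/mL. Compounds were tested at 1, 10 and 100 μg/mL, with DMSO dilutions as control. After 4 days, proliferation was read by MTT. Result is mean OD of quadruplicate wells ± SE.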

[3] = system: PBMC; test: Cytotoxicity against human PBMC cells at 1 to 100 ug/ml after 24 hrs by MTT assay; format: cell-based
Outline: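 Human PBMC from a single donor were plated at 3×10^5/well in RPMI-1640 with 10% FCS. Compounds at 1, 10 or 100 μg/mL were added for 24 h. Viability was read by MTT and expressed as percent viable cells versus matching DMSO controls.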

[4] = system: Blood; test: Inhibition of LPS-induced TNFalpha secretion in human whole blood cells at 5 ug/ml by immune assay; format: functional
Outline: (§1)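 Venous blood from a single donor was diluted 10× in RPMI-1640 and stimulated with E. coli LPS 1 μg/mL, serotype 0:111:B4. Compounds were added at 5 or 25 μg/mL, with DMSO dilutions as controls. After overnight culture, supernatants were frozen at −20 °C. TNF-α was then measured by ELISA.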

[5] = system: Blood; test: Inhibition of LPS-induced TNFalpha secretion in human whole blood cells at 25 ug/ml by immune assay; format: functional; outline: as §1
[6] = system: Mus musculus; test: Immunosuppressive effect in ovalbumin-induced mouse delayed type hypersensitivity model assessed as inhibition of DTH reaction at 100 ug, ip treated 2 hrs before ovalbumin sensitization; format: functional
Outline: (§2)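 CBA mice were sensitized s.c. at tail base with 5 μg OVA in complete Freund's adjuvant. After 4 days they were challenged with 50 μg OVA in incomplete adjuvant in hind foot pads. Swelling was measured by caliper 24 h later. Unsensitized challenged mice gave background. Compounds in DMSO/saline were given i.p. 2 h before sensitization or 2 h before elicitation, with solvent controls. Result: 5 mice/group, DTH units (10^-2 cm) ± SE.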

[7] = system: Mus musculus; test: Immunosuppressive effect in ovalbumin-induced mouse delayed type hypersensitivity model assessed as inhibition of DTH reaction at 100 ug, ip treated 2 hrs before elicitation of DTH reaction with secoond dose of antigen; format: functional, organism-based; outline: as §2
[8] = system: Blood; test: Stimulation of LPS-induced TNFalpha secretion in human whole blood cells at 5 ug/ml by immuno assay; format: functional, cell-based; outline: as §1
[9] = system: Blood; test: Stimulation of LPS-induced TNFalpha secretion in human whole blood cells at 25 ug/ml by immuno assay; format: functional, cell-based; outline: as §1

SMILES	Retention_time [1]	inhibition [2]	Activity [3]	inhibition [4]	inhibition [5]	inhibition [6]	inhibition at 5 µg/mL [4]	inhibition at 25 µg/mL [5]	inhibition [7]	Activity [8]	Activity [9]	inhibition (INH) [6]
CC[C@H](C)[C@H](N)C(=O)N[C@H](C(=O)N[C@@H](CC(C)C)C(=O)N[C@H](C(=O)N1CCC[C@H]1C(=O)N1CCC[C@H]1C(=O)NC[C@@H](CC(=O)N[C@@H](Cc1ccccc1)C(=O)N[C@@H](CC(C)C)C(=O)O)Cc1ccccc1)C(C)C)[C@@H](C)CC (H-IILVPP[GABA(3R-Bn)]FL-OH)	13.383 min	inactive	Non-toxic	Active	Active							
CC[C@H](C)[C@@H]1NC(=O)[C@H](CC(C)C)NC(=O)C[C@H](Cc2ccccc2)CNC(=O)C[C@H](Cc2ccccc2)CNC(=O)[C@@H]2CCCN2C(=O)[C@@H]2CCCN2C(=O)[C@H](C(C)C)NC(=O)[C@H](CC(C)C)NC(=O)[C@H]([C@@H](C)CC)NC1=O (cyclo(IILVPP[GABA(3S-Bn)][GABA(3S-Bn)]L))	10.11 min	Active	Dose-dependent effect									
CC[C@H](C)[C@@H]1NC(=O)[C@H](CC(C)C)NC(=O)C[C@H](Cc2ccccc2)CNC(=O)C[C@@H](Cc2ccccc2)CNC(=O)[C@@H]2CCCN2C(=O)[C@@H]2CCCN2C(=O)[C@H](C(C)C)NC(=O)[C@H](CC(C)C)NC(=O)[C@H]([C@@H](C)CC)NC1=O (cyclo(IILVPP[GABA(3R-Bn)][GABA(3S-Bn)]L))	9.605 min	Active	Dose-dependent effect									
CC[C@H](C)[C@H](N)C(=O)N[C@H](C(=O)N[C@@H](CC(C)C)C(=O)N[C@H](C(=O)N1CCC[C@H]1C(=O)N1CCC[C@H]1C(=O)N[C@@H](Cc1ccccc1)C(=O)NC[C@H](CC(=O)N[C@@H](CC(C)C)C(=O)O)Cc1ccccc1)C(C)C)[C@@H](C)CC (H-IILVPPF[GABA(3S-Bn)]L-OH)	13.177 min	inactive	Non-toxic							Active	Active	
CC[C@H](C)[C@@H]1NC(=O)[C@H](CC(C)C)NC(=O)C[C@@H](Cc2ccccc2)CNC(=O)[C@H](Cc2ccccc2)NC(=O)[C@@H]2CCCN2C(=O)[C@@H]2CCCN2C(=O)[C@H](C(C)C)NC(=O)[C@H](CC(C)C)NC(=O)[C@H]([C@@H](C)CC)NC1=O (cyclo(F[GABA(3R-Bn)]LIILVPP))	11.87 min	Active	Dose-dependent effect									
CC[C@H](C)[C@H](N)C(=O)N[C@H](C(=O)N[C@@H](CC(C)C)C(=O)N[C@H](C(=O)N1CCC[C@H]1C(=O)N1CCC[C@H]1C(=O)N[C@@H](Cc1ccccc1)C(=O)NC[C@@H](CC(=O)N[C@@H](CC(C)C)C(=O)O)Cc1ccccc1)C(C)C)[C@@H](C)CC (H-IILVPPF[GABA(3R-Bn)]L-OH)	14.168 min	inactive	Non-toxic		Active							
CC[C@H](C)[C@H](N)C(=O)N[C@H](C(=O)N[C@@H](CC(C)C)C(=O)N[C@H](C(=O)N1CCC[C@H]1C(=O)N1CCC[C@H]1C(=O)NC[C@H](CC(=O)NC[C@H](CC(=O)N[C@@H](CC(C)C)C(=O)O)Cc1ccccc1)Cc1ccccc1)C(C)C)[C@@H](C)CC (H-IILVPP[GABA(3S-Bn)][GABA(3S-Bn)]L-OH)	13.233 min	inactive	Non-toxic							Active	Active	

Now from value to molecule, other results behind:

Retention_time [1]	SMILES	inhibition [2]	Activity [3]	inhibition [4]	inhibition [5]	inhibition [6]	inhibition at 5 µg/mL [4]	inhibition at 25 µg/mL [5]	inhibition [7]	Activity [8]	Activity [9]	inhibition (INH) [6]
10.543 min	CC[C@H](C)[C@@H]1NC(=O)[C@H](CC(C)C)NC(=O)C[C@@H](Cc2ccccc2)CNC(=O)C[C@H](Cc2ccccc2)CNC(=O)[C@@H]2CCCN2C(=O)[C@@H]2CCCN2C(=O)[C@H](C(C)C)NC(=O)[C@H](CC(C)C)NC(=O)[C@H]([C@@H](C)CC)NC1=O (cyclo(IILVPP[GABA(3S-Bn)][GABA(3R-Bn)]L))	Active	Dose-dependent effect									
11.63 min	CC[C@H](C)[C@@H]1NC(=O)[C@H](CC(C)C)NC(=O)C[C@H](Cc2ccccc2)CNC(=O)[C@H](Cc2ccccc2)NC(=O)[C@@H]2CCCN2C(=O)[C@@H]2CCCN2C(=O)[C@H](C(C)C)NC(=O)[C@H](CC(C)C)NC(=O)[C@H]([C@@H](C)CC)NC1=O (cyclo(F[GABA(3S-Bn)]LIILVPP))	Active	Non-toxic			Active	55%	42%	Active			
13.938 min	CC[C@H](C)[C@H](N)C(=O)N[C@H](C(=O)N[C@@H](CC(C)C)C(=O)N[C@H](C(=O)N1CCC[C@H]1C(=O)N1CCC[C@H]1C(=O)NC[C@H](CC(=O)NC[C@@H](CC(=O)N[C@@H](CC(C)C)C(=O)O)Cc1ccccc1)Cc1ccccc1)C(C)C)[C@@H](C)CC (H-IILVPP[GABA(3S-Bn)][GABA(3R-Bn)]L-OH)	inactive	Non-toxic									
9.89 min	CC[C@H](C)[C@@H]1NC(=O)[C@H](CC(C)C)NC(=O)[C@H](Cc2ccccc2)NC(=O)C[C@H](Cc2ccccc2)CNC(=O)[C@@H]2CCCN2C(=O)[C@@H]2CCCN2C(=O)[C@H](C(C)C)NC(=O)[C@H](CC(C)C)NC(=O)[C@H]([C@@H](C)CC)NC1=O (cyclo(FLIILVPP[GABA(3S-Bn)]))	Active	Dose-dependent effect									
13.085 min	CC[C@H](C)[C@H](N)C(=O)N[C@H](C(=O)N[C@@H](CC(C)C)C(=O)N[C@H](C(=O)N1CCC[C@H]1C(=O)N1CCC[C@H]1C(=O)NC[C@@H](CC(=O)NC[C@H](CC(=O)N[C@@H](CC(C)C)C(=O)O)Cc1ccccc1)Cc1ccccc1)C(C)C)[C@@H](C)CC (H-IILVPP[GABA(3R-Bn)][GABA(3S-Bn)]L-OH)	inactive	Non-toxic							Active	Active	
14.073 min	CC[C@H](C)[C@H](N)C(=O)N[C@H](C(=O)N[C@@H](CC(C)C)C(=O)N[C@H](C(=O)N1CCC[C@H]1C(=O)N1CCC[C@H]1C(=O)NC[C@@H](CC(=O)NC[C@@H](CC(=O)N[C@@H](CC(C)C)C(=O)O)Cc1ccccc1)Cc1ccccc1)C(C)C)[C@@H](C)CC (H-IILVPP[GABA(3R-Bn)][GABA(3R-Bn)]L-OH)	inactive	Non-toxic	Active	Active	Active			Active			50%
12.69 min	CC[C@H](C)[C@H](N)C(=O)N[C@H](C(=O)N[C@@H](CC(C)C)C(=O)N[C@H](C(=O)N1CCC[C@H]1C(=O)N1CCC[C@H]1C(=O)NC[C@H](CC(=O)N[C@@H](Cc1ccccc1)C(=O)N[C@@H](CC(C)C)C(=O)O)Cc1ccccc1)C(C)C)[C@@H](C)CC (H-IILVPP[GABA(3S-Bn)]FL-OH)	inactive	Non-toxic							Active	Active	
9.242 min	CC[C@H](C)[C@@H]1NC(=O)[C@H](CC(C)C)NC(=O)C[C@@H](Cc2ccccc2)CNC(=O)C[C@@H](Cc2ccccc2)CNC(=O)[C@@H]2CCCN2C(=O)[C@@H]2CCCN2C(=O)[C@H](C(C)C)NC(=O)[C@H](CC(C)C)NC(=O)[C@H]([C@@H](C)CC)NC1=O (cyclo(IILVPP[GABA(3R-Bn)][GABA(3R-Bn)]L))	Active	Dose-dependent effect									
10.033 min	CC[C@H](C)[C@@H]1NC(=O)[C@H](CC(C)C)NC(=O)[C@H](Cc2ccccc2)NC(=O)C[C@@H](Cc2ccccc2)CNC(=O)[C@@H]2CCCN2C(=O)[C@@H]2CCCN2C(=O)[C@H](C(C)C)NC(=O)[C@H](CC(C)C)NC(=O)[C@H]([C@@H](C)CC)NC1=O (cyclo(FLIILVPP[GABA(3R-Bn)]))	Active	Dose-dependent effect									
